Data reported in ChEMBL document CHEMBL1122744, “2-Chloroethyl (methylsulfonyl)methanesulfonate and related (methylsulfonyl)methanesulfonates. Antineoplastic activity in vivo” (J Med Chem, 1984).

Key:
[1] = Ratio of number of 60-day survivors to the total treated mice at dose 50 mg/kg in exp6; […]; assay type: functional
Mus musculus [2] = test: Mortality by day 5 expressed as number of mice died to the total treated at dose 100 mg/kg in exp1; 1/6; assay type: ADME, organism-based; set-up: dose 100 mg/kg; conditions: in vivo
Mus musculus [3] = test: Mortality by day 5 expressed as number of mice died to the total treated at dose 100 mg/kg in exp8*-Mortality was 3/6 by day 6; 2/6; assay type: ADME, organism-based; set-up: dose 100 mg/kg; conditions: in vivo
Mus musculus [4] = test: Median survival time of the treated control groups, in which there are no 30-day survivors at dose 33 mg/kg in exp6; assay type: functional
Mus musculus [5] = test: Median survival time of the untreated control groups, in which there are no 30-day survivors at dose 22 mg/kg in exp6; assay type: functional
Mus musculus [6] = test: Mortality by day 5 expressed as number of mice died to the total treated at dose 100 mg/kg in exp2; 1/5; assay type: ADME, organism-based; set-up: dose 100 mg/kg; conditions: in vivo
Mus musculus [7] = test: Change in weight by day 5, obtained by subtracting treated groups of animals minus control groups of animals at dose 50 mg/kg in exp7; assay type: functional
In short: (§1)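 Mice were inoculated ip with 10^6 P388 leukemia cells on day 0 and weighed 19–22 g that day. Compound was given ip once daily on days 1–5, within about 5 min of preparing the solution or suspension, to groups of six (occasionally five). Thirty inoculated untreated mice served as controls. The value is the average weight change of treated mice minus that of controls on day 5.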

Mus musculus [8] = test: Change in weight by day 5, obtained by subtracting treated groups of animals minus control groups of animals at dose 22 mg/kg in exp7; assay type: functional; in short: as §1
[9] = Ratio of number of 30-day survivors to the total treated mice at dose 50 mg/kg in exp8; 4/6; assay type: functional
Mus musculus [10] = test: Median survival time of the untreated control groups, in which there are no 30-day survivors at dose 50 mg/kg in exp1; assay type: functional
Mus musculus [11] = test: Change in weight by day 5, obtained by subtracting treated groups of animals minus control groups of animals at dose 22 mg/kg in exp6; assay type: functional; in short: as §1
Mus musculus [12] = test: Mortality by day 5 expressed as number of mice died to the total treated at dose 50 mg/kg in exp7; 0/6; assay type: ADME, organism-based; set-up: dose 50 mg/kg; conditions: in vivo
Mus musculus [13] = test: Mortality by day 5 expressed as number of mice died to the total treated at dose 50 mg/kg in exp2; 0/5; assay type: ADME, organism-based; set-up: dose 50 mg/kg; conditions: in vivo
Mus musculus [14] = test: Median survival time of the treated control groups, in which there are no 30-day survivors at dose 50 mg/kg in exp8; assay type: functional
Mus musculus [15] = test: Median survival time of the untreated control groups, in which there are no 30-day survivors at dose 50 mg/kg in exp5; assay type: functional
Mus musculus [16] = test: Median survival time of the treated control groups, in which there are no 30-day survivors at dose 15 mg/kg in exp3; assay type: functional
Mus musculus [17] = test: Change in weight by day 5, obtained by subtracting treated groups of animals minus control groups of animals at dose 33 mg/kg in exp6; assay type: functional; in short: as §1
Mus musculus [18] = test: Change in weight by day 5, obtained by subtracting treated groups of animals minus control groups of animals at dose 33 mg/kg in exp3.; assay type: functional; in short: as §1
Mus musculus [19] = test: Change in weight by day 5, obtained by subtracting treated groups of animals minus control groups of animals at dose 22 mg/kg in exp4.
[20] = Ratio of number of 60-day survivors to the total treated mice at dose 50 mg/kg in exp4; 6/6; assay type: functional
[21] = Ratio of median survival times for non-survivors at dose 100 mg/kg in exp8*-toxic; assay type: functional
In short: (§2)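 Mice were inoculated ip with 10^6 P388 leukemia cells on day 0. Groups of six (occasionally five) were dosed ip qd on days 1–5 with fresh suspensions; 30 mice served as untreated controls. Deaths were recorded daily up to day 60. T/C% compares the median survival of treated non-survivors (<60 days) with the control median. Medians used grouped data when there were no 30-day survivors, otherwise ungrouped data. t = toxic.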

[22] = Ratio of median survival times for non-survivors at dose 33 mg/kg in exp6; assay type: functional
[23] = Ratio of median survival times for non-survivors at dose 33 mg/kg in exp7; assay type: functional
[24] = Ratio of median survival times for non-survivors at dose 50 mg/kg in exp8; assay type: functional
Mus musculus [25] = test: Change in weight by day 5, obtained by subtracting treated groups of animals minus control groups of animals at dose 50 mg/kg in exp1.; assay type: functional; in short: as §1
Mus musculus [26] = test: Mortality by day 5 expressed as number of mice died to the total treated at dose 50 mg/kg in exp5; 0/6; assay type: ADME, organism-based; set-up: dose 50 mg/kg; conditions: in vivo
Mus musculus [27] = test: Median survival time of the untreated control groups, in which there are no 30-day survivors at dose 50 mg/kg in exp4; assay type: functional
[28] = Ratio of number of 30-day survivors to the total treated mice at dose 50 mg/kg in exp6; 3/6; assay type: functional
Mus musculus [29] = test: Mortality by day 5 expressed as number of mice died to the total treated at dose 50 mg/kg in exp4; 0/6; assay type: ADME, organism-based; set-up: dose 50 mg/kg; conditions: in vivo
[30] = Ratio of number of 60-day survivors to the total treated mice at dose 33 mg/kg in exp4; 0/6; assay type: functional
Mus musculus [31] = test: Median survival time of the untreated control groups, in which there are no 30-day survivors at dose 75 mg/kg in exp2; assay type: functional
Mus musculus [32] = test: Median survival time of the untreated control groups, in which there are no 30-day survivors at dose 33 mg/kg in exp2; assay type: functional
Mus musculus [33] = test: Median survival time of the treated control groups, in which there are no 30-day survivors at dose 100 mg/kg in exp1; assay type: functional
[34] = Ratio of median survival times for non-survivors at dose 33 mg/kg in exp2; assay type: functional
[35] = Ratio of median survival times for non-survivors at dose 100 mg/kg in exp2; assay type: functional; in short: as §2
Mus musculus [36] = test: Median survival time of the treated control groups, in which there are no 30-day survivors at dose 22 mg/kg in exp5; assay type: functional
Mus musculus [37] = test: Median survival time of the treated control groups, in which there are no 30-day survivors at dose 50 mg/kg in exp5; assay type: functional
[38] = Ratio of median survival times for non-survivors at dose 33 mg/kg in exp5; assay type: functional
[39] = Ratio of median survival times for non-survivors at dose 22 mg/kg in exp4
Mus musculus [40] = test: Mortality by day 5 expressed as number of mice died to the total treated at dose 22 mg/kg in exp6; 0/6; assay type: ADME, organism-based; set-up: dose 22 mg/kg; conditions: in vivo
Mus musculus [41] = test: Change in weight by day 5, obtained by subtracting treated groups of animals minus control groups of animals at dose 100 mg/kg in exp2.; assay type: functional; in short: as §1
Mus musculus [42] = test: Change in weight by day 5, obtained by subtracting treated groups of animals minus control groups of animals at dose 22 mg/kg in exp3.; assay type: functional; in short: as §1
Mus musculus [43] = test: Mortality by day 5 expressed as number of mice died to the total treated at dose 33 mg/kg in exp3; 0/5; assay type: ADME, organism-based; set-up: dose 33 mg/kg; conditions: in vivo
[44] = Ratio of number of 60-day survivors to the total treated mice at dose 50 mg/kg in exp2; 0/5; assay type: functional

## CS(=O)(=O)CS(=O)(=O)OCCCl
[1]
  Ratio: 2
Mus musculus [2]
  Mortality: 1
Mus musculus [3]
  Mortality: 2
Mus musculus [4]
  Median survival time: 23.3
Mus musculus [5]
  Median survival time: 13
Mus musculus [6]
  Mortality: 1
Mus musculus [7]
  Change in weight: -3
Mus musculus [8]
  Change in weight: -2.2
[9]
  Ratio: 4
Mus musculus [10]
  Median survival time: 11.2
Mus musculus [11]
  Change in weight: -1.4
Mus musculus [12]
  Mortality: 0
Mus musculus [13]
  Mortality: 0
Mus musculus [14]
  Median survival time: 30
Mus musculus [15]
  Median survival time: 12
Mus musculus [16]
  Median survival time: 16
Mus musculus [17]
  Change in weight: -2.1
Mus musculus [18]
  Change in weight: -2.8
Mus musculus [19]
  Change in weight: -1.2
[20]
  Ratio: 6
[21]
  Ratio: 55
[22]
  Ratio: 179
[23]
  Ratio: 179
[24]
  Ratio: 273
Mus musculus [25]
  T-C: -3.4 g
Mus musculus [26]
  Mortality: 0
Mus musculus [27]
  Median survival time: 10.5
[28]
  Ratio: 3
Mus musculus [29]
  Mortality: 0
[30]
  Ratio: 0
Mus musculus [31]
  Median survival time: 11.2
Mus musculus [32]
  Median survival time: 11.2
Mus musculus [33]
  Median survival time: 17
[34]
  Ratio: 209
[35]
  Ratio: 200
Mus musculus [36]
  Median survival time: 19.4
Mus musculus [37]
  Median survival time: 27
[38]
  Ratio: 214
[39]
  Ratio: 180
Mus musculus [40]
  Mortality: 0
Mus musculus [41]
  Change in weight: -4.1
Mus musculus [42]
  Change in weight: -1.3
Mus musculus [43]
  Mortality: 0
[44]
  Ratio: 0
